APJ ag = APJ receptor agonism; P35414; CHO-K1 APJ PathHunter beta-arrestin, luminescence; 0% DMSO wells, 100% apelin; activation, % at 20 µM; AID 2520; 330,000 tested, 0.11% active;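 active = activation more than six SD over the plate average, tested at 20 µM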;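 note: 0% = DMSO alone and 100% = apelin-13 at 10 nM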
Target sequence (P35414 whole entry, looked up): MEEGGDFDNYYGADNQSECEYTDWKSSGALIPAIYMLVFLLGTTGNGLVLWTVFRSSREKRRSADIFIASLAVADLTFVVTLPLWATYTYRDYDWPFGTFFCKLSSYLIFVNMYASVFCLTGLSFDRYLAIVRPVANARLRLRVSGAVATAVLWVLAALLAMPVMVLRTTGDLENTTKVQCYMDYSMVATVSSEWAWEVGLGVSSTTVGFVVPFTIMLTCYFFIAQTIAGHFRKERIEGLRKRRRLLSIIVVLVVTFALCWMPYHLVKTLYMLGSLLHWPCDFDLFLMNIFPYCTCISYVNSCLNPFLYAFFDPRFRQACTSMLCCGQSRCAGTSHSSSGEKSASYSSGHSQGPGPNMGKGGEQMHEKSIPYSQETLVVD
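system = engineered CHO-K1 APJ arrestin reporter cells | input = 1000 cells per well | timing = overnight seeding, 90 min compound at 25 °C, 1 h detection | measured by = enzyme-fragment complementation luminescence | read-out = beta-arrestin recruitment to APJ as agonist activity, luminescent signal | control set = negative DMSO alone, positive Apelin-13 at 10 nM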
EBI2 block = blocks human EBI2 receptor beta-arrestin signaling; P32249; EBI2 beta-arrestin recruitment, luminescence, 7a,25-OHC stimulated; inhibition, % at 5 µM; 360,000 tested, 0.81% active; in the data active = inhibition above about 38%;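 note: enzyme fragment complementation signal reports receptor beta-arrestin coupling in cells; 0% = agonist plus DMSO wells and 100% = wells without agonist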
CXCR6 block = CXCR6 (human) receptor inhibition | O00574 | CHO-K1 PathHunter CXCR6 beta-arrestin, luminescence | inhibition, % at 20 µM | 360,000 tested, 0.36% active | AID 602244; in the data active = inhibition above about 34%, passing the limit was not always enough;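 note: antagonist mode with CXCL16 agonist at 10 nM final; 0% = 10 nM CXCL16 with DMSO and 100% = unstimulated wells without agonist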
CCR6 antagonist = CCR6 (human) receptor antagonism. P51684. CHO-K1 CCR6 PathHunter beta-arrestin, luminescence, CCL20-stimulated. inhibition, % at 20 µM. 340,000 tested, 0.49% active;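 active = compounds whose inhibition of the agonist-driven luminescence signal at 20 µM reaches about 50%, limit read from the data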;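 note: cells stimulated with CCL20 at 14 nM final; plate controls were DMSO with CCL20 for no effect and DMSO without agonist for full effect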
APJ antagonist = antagonists of human APJ apelin receptor | AID 2521 | CHO-K1 APJ beta-arrestin complementation, luminescence | 330,000 tested, 0.32% active | inhibition, % at 20 µM;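 active = inhibition above about 40% at 20 µM, limit read from the data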;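 note: cells challenged with 10 nM apelin-13 agonist together with compound; plate controls were apelin-13 plus DMSO wells for no effect and DMSO wells lacking apelin-13 for full effect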
APJ antag confirm = APJ receptor antagonism confirmation | APJ beta-arrestin recruitment, luminescence, antagonist mode | 950 tested, 66% active | shares compounds with APJ antagonist | inhibition, % at 20 µM; in the data active = inhibition above about 50%
An asterisk follows results filed as active; / = no result given. Most compounds without a hit are left out; they make up all but 1.5% or so of the library.

SMILES | APJ ag | EBI2 block | CXCR6 block | CCR6 antagonist | APJ antagonist | APJ antag confirm
CC(C)OCCCn1c(=N)c(S(=O)(=O)c2ccccc2)cc2c(=O)n3ccccc3nc21 | -4 | 9 | 10 | 1 | 43* | -14
CC(C)(C)c1cc(Br)c(O)c(N=Nc2ccc(S(=O)(=O)N3CCOCC3)cc2)c1 | -3 | 16 | 29 | 52* | 44* | 46
COC(=O)c1cc(S(=O)(=O)C(C)C)c(S(C)=O)s1 (configuration not stated) | -5 | -38 | 0 | 0 | 8 | /
COc1ccc2nc(NC(=O)C3CC(=O)N(c4ccccc4)C3)sc2c1 (configuration not stated) | -3 | -6 | 4 | 13 | -27 | /
O=[N+]([O-])c1ccc(N/N=C/c2c[nH]c3ccccc23)c(S(=O)(=O)Nc2ccc(Cl)cc2)c1 | -8 | 27 | 35 | 46 | 44* | 91*
COc1ccc(-c2c3c(nc4sc(C(=O)Nc5ccccc5)c(N)c24)CCC3)cc1 | -17 | 34 | 21 | 10 | 71* | 38
COc1ccc(-c2nc3ccc(C)cn3c2NCc2ccccc2)cc1SC1CCCCC1 | 25 | -28 | 7 | 10 | -12 | /
O=C(CN1C(=O)C2C3C=CC(C3)C2C1=O)OCC(=O)c1ccc(Cl)c([N+](=O)[O-])c1 (configuration not stated) | -38 | 5 | 48* | 71* | 81* | 143*
CCSC1=N/C(=C\c2ccc(C(=O)O)cc2)C(=O)S1 | -5 | 0 | 4 | 19 | 19 | /
O=[N+]([O-])c1ccc(C=CC=Cc2ccccc2)cc1 | / | 1 | 2 | / | / | /
Cc1ccc2c(CC(=O)N3CCN(S(=O)(=O)c4ccccc4)CC3)coc2c1 | -4 | 24 | -3 | -6 | 23 | /
Oc1ccc(N=Nc2ccccc2C(F)(F)F)c2cccnc12 | -11 | 15 | 22 | 58* | 49* | 103*
Cc1ccc2[nH]c(O)c(N=Nc3ccccc3[N+](=O)[O-])c2c1 | / | 13 | 5 | 16 | / | /
O=C(OCc1ccccc1)N1CCC2CC1c1cc(/C=C/CCCSc3ncccn3)ccc12 (configuration not stated) | / | 16 | 14 | / | / | /
CC1(C(=O)Nc2ccc3c(c2)OCCO3)CN(S(C)(=O)=O)CC(=O)N1CCCn1ccnc1 (configuration not stated) | / | -1 | / | / | / | /
C=CCNC(=O)C1CC2Cn3c(nc4cc(Cl)c(Cl)cc43)C2N1C (configuration not stated) | -5 | -6 | 5 | 2 | -54 | /
COc1cc(/C=C2\SC(=S)N(NS(=O)(=O)c3ccccc3)C2=O)ccc1O | -5 | -2 | 34 | 39 | 41* | 73*
COc1ccc(NC(=O)COC(=O)Cn2cnc3ccccc3c2=O)c(OC)c1 | -1 | -1 | 4 | -4 | 16 | /
CC(C(=O)OCC(=O)c1cccc([N+](=O)[O-])c1)N1C(=O)C2C3CCC(C3)C2C1=O (configuration not stated) | -9 | 6 | -1 | 55* | 58* | 53*
Cc1cc(Nc2nc3ccccc3nc2Cl)n(-c2ccc([N+](=O)[O-])cc2)n1 | -12 | 40 | 33 | 56* | 49* | -2
CCN1CCN(C(c2ccccc2)c2nnnn2Cc2ccc(OC)cc2)CC1 (configuration not stated) | -1 | 2 | 0 | 3 | 6 | /
O=C(CCN1C(=O)C2C3CC(C(Br)C3Br)C2C1=O)OCC(=O)c1cccc([N+](=O)[O-])c1 (configuration not stated) | -13 | 12 | 28 | 55* | 59* | 100*
COc1cccc(/C=C/c2ccc3cccc(O)c3n2)c1OC | -8 | 23 | 37 | 50* | 54* | 79*
O=C(c1ccco1)N(Cc1cccs1)C1CCS(=O)(=O)C1 (configuration not stated) | -3 | -3 | -2 | 13 | 47* | 13
CCCCn1nnnc1C(c1cc2ccccc2o1)N1CCCC1 (configuration not stated) | / | -10 | 3 | / | / | /
SMILES | APJ ag | EBI2 block | CXCR6 block | CCR6 antagonist | APJ antagonist | APJ antag confirm
O=C(NN1C(=O)/C(=C/c2ccc(O)c([N+](=O)[O-])c2)SC1=S)c1ccccc1Cl | -10 | 15 | 39* | 54* | 47* | 69*
Cc1ccc(C)c(S(=O)(=O)N2CCN(CC(=O)Nc3ccc4c(c3)OCCO4)CC2)c1 | -1 | 3 | -6 | 15 | -7 | /
COc1ccc(S(=O)(=O)n2cccc2)cc1 | 0 | -5 | 9 | 1 | 11 | /
CC1(C(=O)NCc2cccc3ccccc23)CCN1Cc1ccccc1OC(F)F (configuration not stated) | / | 27 | 4 | / | / | /
Cc1ccc(-c2c3c(nc4sc(C(N)=O)c(N)c24)CCC3)cc1 | -6 | -6 | -1 | 4 | 8 | /
Cn1c(=O)[nH]c(=O)c2c1nc(Br)n2Cc1cccc(Br)c1 | -2 | 1 | -11 | 4 | 4 | /
O=C(COc1ccccc1Cl)N1CCN(c2ccc([N+](=O)[O-])c(N3CCCCC3)c2)CC1 | -3 | 23 | 8 | 15 | 16 | /
CCN(C(=O)COC(=O)c1cccnc1SC)C1CCS(=O)(=O)C1 (configuration not stated) | -3 | -16 | -9 | -3 | 45* | 33
Cc1ccc(C(=O)COC(=O)CNC(=O)C(c2ccccc2)c2ccccc2)cc1[N+](=O)[O-] | -15 | 10 | 23 | 58* | 64* | 67*
O=[N+]([O-])c1ccc(S(=O)(=O)c2ccccc2)nc1 | 6 | -13 | 52* | 71* | 43* | 51*
Cc1ccc(O)c(-c2cc(C(=O)NCc3ccc4c(c3)OCO4)[nH]n2)c1 | -4 | 8 | -5 | 11 | 45* | -3
COc1cc(/C=C2\C(=O)ON=C2c2ccccc2)cc(Br)c1O | -7 | -22 | 28 | 58* | 43* | 95*
Cc1ccc2nc(C)cc(C(=O)OCC(=O)c3ccc(Cl)c([N+](=O)[O-])c3)c2c1 | -22 | 21 | 59* | 102* | 86* | 126*
CCCNC(=O)C1(C)CCCN(Cc2c(F)cccc2F)C1 (configuration not stated) | / | 5 | 6 | / | / | /
COc1ccc(N2CCN(c3oc(COc4ccccc4Cl)nc3C#N)CC2)cc1 | -2 | 21 | -5 | 1 | -13 | /
Cc1ccc(C(=O)COC(=O)C(C)N2C(=O)C3C4CCC(C4)C3C2=O)cc1C (configuration not stated) | -1 | -1 | -1 | 12 | -6 | /
Cc1cc(C)c(C(O)c2ncc(-c3ccccc3Cl)[nH]2)c(C)c1 (configuration not stated) | / | 7 | 4 | / | / | /
O=C(COC(=O)c1ccc(Br)o1)c1ccc(S(=O)(=O)N2CCCCC2)cc1 | -12 | 30 | 44* | 64* | 68* | 90*
O=C(COc1ccccc1C(=O)NCc1ccccn1)Nc1ccc(Br)cc1 | -2 | 0 | -4 | 12 | 10 | /
Cc1ccc2oc(/N=C(\N)NC(=O)C(C)(C)C)nc2c1 | -12 | 16 | 71* | 70* | 54* | 15
C[C@H]1CN(c2ccccc2)C(=O)[C@@H]1CC(=O)Nc1ccccc1 | / | -8 | 1 | / | / | /
Nc1c(N2CCN(c3ccccc3)CC2)c2ccccc2oc1=O | -9 | 12 | 30 | 60* | 46* | 57*
CCOc1cc(/C=C2\C(=O)ON=C2c2ccccc2)cc(Br)c1O | -7 | -15 | 29 | 42 | 46* | 74*

Bioassay records from PubChem.
